Test results: ChEMBL document CHEMBL1153403, “Design, synthesis, and evaluation of novel fluoroquinolone-aminoglycoside hybrid antibiotics” (J Med Chem, 2009); call rule not given here
≈ marks a conversion by molar mass, not a printed value.

Tests used:
Escherichia coli [1] = assay: Resistance index, MIC for aminoglycosides-resistant Escherichia coli BL21 harboring pETSACG1 expressing APH(3')-3a enzyme to MIC for Escherichia coli BL21; type: functional
Summary of the method: (§1)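 Ratio of MIC on the plasmid-bearing resistant strain to MIC on its background strain (pETSACG1 vs BL21; pET9d or pSF815 vs XL1 blue). MICs by NCCLS double microdilution from starting concentrations of 384 and 1.5 µg/mL, in duplicate, two to four experiments.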

Escherichia coli [2] = assay: Antibacterial activity against Escherichia coli ATCC 25922 by double-microdilution method; type: functional
Escherichia coli [3] = assay: Antibacterial activity against Escherichia coli R477-100 by double-microdilution method; type: functional
[4] = Inhibition of Escherichia coli topoisomerase 4 assessed as reduction in supercoiled pBR322 DNA relaxation activity after 30 mins by electrophoresis
Summary of the method: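 E. coli TopoIV relaxation of supercoiled pBR322 in 40 mM HEPES-KOH pH 7.6 with 100 mM potassium glutamate, 10 mM Mg(OAc)₂, 10 mM DTT, 1 mM ATP and 50 µg/mL albumin. Incubated 37 °C for 30 min, stopped with EDTA, loading dye and chloroform/isoamyl alcohol, then run on 1% agarose. Supercoiled DNA percentage was quantified from gel images. IC50 is the 50% reduction versus drug-free control.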

Escherichia coli [5] = assay: Antibacterial activity against aminoglycosides-resistant Escherichia coli XL1-blue harboring pET9d expressing APH(3')-1a enzyme by double-microdilution method; type: functional
Escherichia coli [6] = assay: Inhibition of protein synthesis in Escherichia coli S30 extracts assessed as luciferase activity after 1 hr by coupled transcription/translation assay; type: functional; details: Escherichia coli, 1 h; read-out: IC50
Summary of the method: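 Coupled transcription/translation of the pBESTluc plasmid in E. coli S30 extract with varying compound concentrations, 37 °C for 60 min. Reactions were cooled on ice, diluted in Tris-phosphate pH 7.8 reagent, and luciferase luminescence was read immediately after substrate addition. IC50 came from concentration-response curves fitted to at least two independent experiments.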

Escherichia coli [7] = assay: Resistance index, MIC for aminoglycosides-resistant Escherichia coli XL1-blue harboring pET9d expressing APH(3')-1a enzyme to MIC for Escherichia coli XL1-blue; type: functional; summary of the method: as §1
Escherichia coli [8] = assay: Antibacterial activity against Escherichia coli XL1-blue by double-microdilution method; type: functional
Escherichia coli [9] = assay: Antibacterial activity against Escherichia coli BL21 by double-microdilution method; type: functional
Bacillus subtilis = assay: Antibacterial activity against aminoglycosides-susceptible Bacillus subtilis ATCC 6633 by double-microdilution method; type: functional
Escherichia coli [10] = assay: Antibacterial activity against kanamycin-resistant Escherichia coli AG100A expressing aminoglycosides resistant APH(3')-1 enzyme by double-microdilution method; type: functional
[11] = Inhibition of Escherichia coli DNA gyrase assessed as reduction in relaxed pBR322 DNA supercoiling activity after 1 hr by electrophoresis
Summary of the method: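 Supercoiling of relaxed pBR322 (12.5 ng/µL) by E. coli DNA gyrase in 35 mM Tris-Cl pH 7.5 with 24 mM KCl, 4 mM MgCl₂, 2 mM DTT, 1.8 mM spermidine, 1 mM ATP, 6.5% glycerol and 0.1 mg/mL BSA. Incubated 37 °C for 1 h, stopped with loading dye plus chloroform/isoamyl alcohol, and resolved on 1% agarose. IC50 is the concentration halving activity versus drug-free control.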

Staphylococcus aureus = assay: Antibacterial activity against methicillin-resistant Staphylococcus aureus ATCC 43300 by double-microdilution method; type: functional
Escherichia coli [12] = assay: Antibacterial activity against kanamycin-resistant Escherichia coli AG100B expressing aminoglycosides resistant APH(3')-1 enzyme by double-microdilution method; type: functional
Escherichia coli [13] = assay: Antibacterial activity against aminoglycosides-resistant Escherichia coli BL21 harboring pETSACG1 expressing APH(3')-3a enzyme by double-microdilution method; type: functional
Escherichia coli [14] = assay: Resistance index, MIC for aminoglycosides-resistant Escherichia coli XL1-blue harboring pSF815 expressing AAC(6')-APH(2'') enzyme to MIC for Escherichia coli XL1-blue; type: functional; summary of the method: as §1
Escherichia coli [15] = assay: Antibacterial activity against aminoglycosides-resistant Escherichia coli XL1-blue harboring pSF815 expressing AAC(6')-APH(2'') enzyme by double-microdilution method; type: functional
[16] = Activity at aminoglycoside 3'-phosphotransferase 3a
[17] = Ratio of kcat/km for aminoglycoside 3'-phosphotransferase 3a

Compound	Ratio (Escherichia coli [1])	MIC (Escherichia coli [2]) [µg/mL]	MIC (Escherichia coli [3]) [µg/mL]	IC50 ([4]; read-out: IC50) [µM]	MIC (Escherichia coli [5]) [µg/mL]	IC50 (Escherichia coli [6]) [µM]	Ratio (Escherichia coli [7])	MIC (Escherichia coli [8]) [µg/mL]	MIC (Escherichia coli [9]) [µg/mL]	MIC (Bacillus subtilis) [µg/mL]	MIC (Escherichia coli [10]) [µg/mL]	IC50 ([11]; read-out: IC50) [µM]	MIC (Staphylococcus aureus) [µg/mL]	MIC (Escherichia coli [12]) [µg/mL]	MIC (Escherichia coli [13]) [µg/mL]	Ratio (Escherichia coli [14])	MIC (Escherichia coli [15]) [µg/mL]	Km [16] [µM]	kcat [16] [s⁻¹]	kcat/Km [17] [×10⁴ /M/s]	further results
NC[C@@H]1O[C@H](O[C@H]2[C@@H](O)[C@H](O[C@@H]3[C@@H](O)[C@H](N)C[C@H](N)[C@H]3O[C@H]3O[C@H](CN)[C@@H](O)[C@H](O)[C@H]3N)O[C@@H]2C(=O)Nc2ccc(-c3cn(Cc4ccc(CN5CCN(c6cc7c(cc6F)c(=O)c(C(=O)O)cn7C6CC6)CC5)cc4)nn3)cc2)[C@H](N)[C@@H](O)[C@@H]1O	1	3 (≈ 2.49 µM)	1.5 (≈ 1.25 µM)	0.55	3 (≈ 2.49 µM)	16.7	1	3 (≈ 2.49 µM)	0.4 (≈ 0.332 µM)	1.5 (≈ 1.25 µM)	0.75 (≈ 0.623 µM)	0.085	3 (≈ 2.49 µM)	3 (≈ 2.49 µM)	0.4 (≈ 0.332 µM)	8	24 (≈ 19.9 µM)	–	–	–	–
NC[C@@H]1O[C@H](O[C@H]2[C@@H](O)[C@H](O[C@@H]3[C@@H](O)[C@H](N)C[C@H](N)[C@H]3O[C@H]3O[C@H](CN)[C@@H](O)[C@H](O)[C@H]3N)O[C@@H]2CO)[C@H](N)[C@@H](O)[C@@H]1O [FRAMYCETIN]	8	48 (≈ 78.1 µM)	24 (≈ 39 µM)	–	96 (≈ 156 µM)	10.5	16	6 (≈ 9.76 µM)	6 (≈ 9.76 µM)	1.5 (≈ 2.44 µM)	96 (≈ 156 µM)	–	384 (≈ 625 µM)	384 (≈ 625 µM)	48 (≈ 78.1 µM)	>64	> 384	5.7	2.4	42	IC50 [4]: Not Active; IC50 [11]: Not Active
NC[C@@H]1O[C@H](O[C@H]2[C@@H](O)[C@H](O[C@@H]3[C@@H](O)[C@H](N)C[C@H](N)[C@H]3O[C@H]3O[C@H](CN)[C@@H](O)[C@H](O)[C@H]3N)O[C@@H]2COCc2cn(CCN3CCN(c4cc5c(cc4F)c(=O)c(C(=O)O)cn5C4CC4)CC3)nn2)[C@H](N)[C@@H](O)[C@@H]1O	1	3 (≈ 2.85 µM)	3 (≈ 2.85 µM)	7.9	12 (≈ 11.4 µM)	18.1	4	3 (≈ 2.85 µM)	0.2 (≈ 0.19 µM)	0.75 (≈ 0.712 µM)	0.38 (≈ 0.361 µM)	0.041	6 (≈ 5.7 µM)	12 (≈ 11.4 µM)	0.2 (≈ 0.19 µM)	4	12 (≈ 11.4 µM)	–	–	–	–
NC[C@@H]1O[C@H](O[C@H]2[C@@H](O)[C@H](O[C@@H]3[C@@H](O)[C@H](N)C[C@H](N)[C@H]3O[C@H]3O[C@H](CN)[C@@H](O)[C@H](O)[C@H]3N)O[C@@H]2C(=O)NCc2cn(CC(O)CN3CCN(c4cc5c(cc4F)c(=O)c(C(=O)O)cn5C4CC4)CC3)nn2)[C@H](N)[C@@H](O)[C@@H]1O (stereo partly specified)	1	3 (≈ 2.74 µM)	6 (≈ 5.47 µM)	–	12 (≈ 10.9 µM)	–	2	6 (≈ 5.47 µM)	0.2 (≈ 0.182 µM)	3 (≈ 2.74 µM)	0.75 (≈ 0.684 µM)	–	12 (≈ 10.9 µM)	12 (≈ 10.9 µM)	0.2 (≈ 0.182 µM)	8	48 (≈ 43.8 µM)	86.8	2.5	2.9	–
